Consider 5 compounds from ChEMBL document CHEMBL3861994, “1,2,3-Triazole-based inhibitors of Porphyromonas gingivalis adherence to oral streptococci and biofilm formation” (Bioorg Med Chem, 2016).

Data set [1] relates to Porphyromonas gingivalis. As to the kind of experiment: Growth inhibition of Porphyromonas gingivalis at 5 uM measured after 24 hrs.
Data set [2] in a line: (§1) Inhibition of Porphyromonas gingivalis ATCC 33277 MFA interaction with Streptococcus gordonii DL1(1) antigen 1/2 assessed as inhibition of 5(6)-carboxyfluorescein N-hydroxysuccinimide ester-labeled Porphyromonas gingivalis ATCC 33277 cell adhesion to hexidium iodide-labeled Streptococcus gordonii DL1(1) by measuring inhibition of biofilm formation preincubated with Porphyromonas gingivalis ATCC 33277 for 30 mins followed by addition to Streptococcus gordonii DL1(1) culture measured after 22 hrs by laser scanning confocal microscopy. It is filed as cell-based. In outline: (§2)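 Hexidium iodide-labelled S. gordonii (OD600 0.8 in PBS, pH 7.2) was bound to coverslips for 24 h, anaerobic, 37 °C. Carboxyfluorescein-labelled P. gingivalis (OD600 0.4) was preincubated 30 min at room temperature with compound (0–60 μM final, from 1000X DMSO stock), added, then incubated 22 h anaerobically. After fixation, confocal z-stacks (488/552 nm) were taken. IC50 is 50% reduction of the green/red fluorescence ratio; triplicates, three independent experiments.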

A short description of data set [3]: Cytotoxicity against gingival epithelial cells (unknown origin). It is filed as toxicity, cell-based. The following applies: epithelial cell.
Data set [4] relates to Streptococcus gordonii. As to the kind of experiment: Growth inhibition of Streptococcus gordonii at 5 uM measured after 24 hrs. Particulars: read-out: GI.
Data set [5] deals with Streptococcus gordonii. The data set can be described thus: Growth inhibition of Streptococcus gordonii at 20 uM measured after 24 hrs. The following applies: read-out: GI.
For data set [6], the system named is Porphyromonas gingivalis. As to the kind of experiment: Growth inhibition of Porphyromonas gingivalis at 20 uM measured after 24 hrs.
The subject of data set [7] is ATCC 33277. The description is as §1. It is filed as cell-based. In outline: as §2
In data set [8] the test system is Streptococcus gordonii. The data set can be described thus: Growth inhibition of Streptococcus gordonii at 40 uM measured after 24 hrs. Particulars: read-out: GI.
Data set [9] has as its system Porphyromonas gingivalis. The data set can be described thus: Growth inhibition of Porphyromonas gingivalis at 40 uM measured after 24 hrs.

With `Fc1cccc(-c2cn(-c3cccc(-c4nc(-c5ccc(Br)cc5)c(-c5ccc(Br)cc5)o4)c3)nn2)c1`, in data set [1], the “growth inhibition (GI)” value is given as -4.3%. Besides, the IC50 (usually the point on the concentration scale where inhibition reaches its midpoint) in data set [2] was 5 µM. Further, the Activity result in data set [3] is “Toxic”. Further, the inhibition at 5 µM in data set [4] is -5.7%.
As for `COc1ccccc1-c1cn(-c2ccc(-c3nc(-c4ccc(F)cc4)c(-c4ccc(F)cc4)o3)cc2)nn1`, in data set [2], the IC50 worked out at 7.7 µM. Also, the inhibition at 20 µM in data set [5] was -7.8%. In addition, in data set [3], the Activity entry was “Toxic”. Also, in data set [6], the “growth inhibition (GI)” value is reported as -0.5%.
Taken in the same sequence, the figures for `COc1ccc(-c2nc(-c3cccc(-n4cc(-c5ccc6cc(OC)ccc6c5)nn4)c3)oc2-c2ccc(OC)cc2)cc1` were 13 µM, -1.3%, “Toxic” and 3%.
`COc1ccccc1-c1cn(-c2cccc(-c3nc(-c4ccc(Br)cc4)c(-c4ccc(Br)cc4)o3)c2)nn1`: the IC50 in data set [2] is 15 µM. Besides, the inhibition result in data set [7] is “Dose-dependent effect”. The inhibition at 40 µM in [8] was found to be 10.5%. Moreover, the Activity entry in [3] is “Toxic”. Also, in data set [9], the “growth inhibition (GI)” value is listed as 4.3%.
Turning to `COc1ccc(-c2nc(-c3cccc(-n4cc(-c5ccc(F)cc5)nn4)c3)oc2-c2ccc(OC)cc2)cc1`, in [2], the IC50 was found to be 53 µM. In addition, in [8], the inhibition at 40 µM was -22.1%. In addition, the Activity entry in data set [3] was “Toxic”. For the same compound, in data set [9], the “growth inhibition (GI)” value is listed as -14.6%.
